Calls of active or inactive are those of the source. The rule behind the calls is not given here.
How the values were obtained:
[1] = target: T1, BCRP (ABCG2) (Homo sapiens, UniProt Q9UNQ0); assay: Inhibition of BCRP (unknown origin) expressed in mouse NIH/3T3 cells assessed as inhibition of mitoxatrone efflux at 10 uM after 1 hr by FACS analysis; assay type: cell-based, NIH3T3; settings: NIH/3T3 cells expressing BCRP, probe mitoxantrone (printed: mitoxatrone)
T1 sequence (Q9UNQ0 whole entry): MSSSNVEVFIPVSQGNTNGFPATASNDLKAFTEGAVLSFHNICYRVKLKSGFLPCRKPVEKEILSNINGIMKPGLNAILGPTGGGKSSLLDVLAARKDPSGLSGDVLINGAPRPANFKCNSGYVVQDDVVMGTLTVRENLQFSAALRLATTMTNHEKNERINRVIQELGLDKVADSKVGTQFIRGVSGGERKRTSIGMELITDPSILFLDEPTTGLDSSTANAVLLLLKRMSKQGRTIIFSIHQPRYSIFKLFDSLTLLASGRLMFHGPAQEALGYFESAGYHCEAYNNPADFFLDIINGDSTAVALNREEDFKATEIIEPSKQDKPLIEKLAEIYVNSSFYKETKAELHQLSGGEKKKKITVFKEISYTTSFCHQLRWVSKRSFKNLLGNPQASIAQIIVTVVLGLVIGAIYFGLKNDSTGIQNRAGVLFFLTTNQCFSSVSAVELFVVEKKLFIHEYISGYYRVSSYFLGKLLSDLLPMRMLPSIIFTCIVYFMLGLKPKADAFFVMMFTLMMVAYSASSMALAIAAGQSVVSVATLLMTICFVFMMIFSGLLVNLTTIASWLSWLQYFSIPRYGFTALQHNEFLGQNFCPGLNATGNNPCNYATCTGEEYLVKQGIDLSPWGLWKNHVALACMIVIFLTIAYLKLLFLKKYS

[2] = target: T2, Protease (Human immunodeficiency virus 1, UniProt Q9YQ12); assay: Inhibition of HIV-1 recombinant protease using DABCYL-GABA-Ser-Asn-Tyr-Pro-Ile-Val-Gln-EDANS as substrate incubated for 30 mins prior to substrate addition by Dixon plot analysis
[3] = Cytotoxicity against mouse NIH/3T3 cells assessed as cell survival after 72 hrs by MTT assay
[4] = Cytotoxicity against mouse NIH/3T3 cells expressing pgp assessed as cell survival after 72 hrs by MTT assay; settings: NIH/3T3 cells expressing P-gp
[5] = Cytotoxicity against human HEK293 cells expressing BCRP assessed as cell survival after 72 hrs by MTT assay
[6] = Cytotoxicity against human HEK293 cells assessed as cell survival after 72 hrs by MTT assay
[7] = target: Protease (Human immunodeficiency virus 1) (UniProt Q9YQ12); assay: Inhibition of HIV-1 protease in human T cells assessed as increase in eGFP expression at 1 to 100 uM after 24 hrs by flow cytometry; assay type: cell-based; settings: T-cell
Summary of the method: (§1)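 SupT1 T cells carry an HIV-1 protease–Gal4 fusion under a tetracycline-inducible promoter and a Gal4-responsive eGFP reporter. They were kept in RPMI 1640 with 10% FBS and 1% penicillin/streptomycin at 37 °C in 5% CO₂. Cells were grown 24 h with 1–100 µM compound, with indinavir (0.0001–10 µM) as reference, then induced with […] doxycycline. eGFP was read 48 h later by flow cytometry (ex 488/em 530 nm).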

[8] = target: T3, MDR1 (ABCB1, P-gp) (Homo sapiens, UniProt P08183); assay: Inhibition of MDR1 (unknown origin) expressed in mouse NIH/3T3 cells assessed as inhibition of mitoxatrone efflux at 10 uM after 1 hr by FACS analysis; assay type: cell-based, NIH3T3; settings: NIH/3T3 cells expressing MDR1, probe mitoxantrone (printed: mitoxatrone)
[9] = target: T2, Protease; assay: Inhibition of HIV-1 recombinant protease using DABCYL-GABA-Ser-Asn-Tyr-Pro-Ile-Val-Gln-EDANS as substrate incubated for 30 mins prior to substrate addition by Hanes plot analysis
[10] = target: T1, BCRP (ABCG2); assay: Inhibition of BCRP (unknown origin) expressed in mouse NIH/3T3 cells assessed as inhibition of mitoxatrone efflux at 2 uM after 1 hr by FACS analysis; assay type: cell-based, NIH3T3; settings: NIH/3T3 cells expressing BCRP, probe mitoxantrone (printed: mitoxatrone)
[11] = target: T3, MDR1 (ABCB1, P-gp); assay: Inhibition of MDR1 (unknown origin) expressed in mouse NIH/3T3 cells assessed as inhibition of mitoxatrone efflux at 2 uM after 1 hr by FACS analysis; assay type: cell-based; settings: NIH/3T3 cells expressing MDR1, probe mitoxantrone (printed: mitoxatrone)
[12] = target: T2, Protease; assay: Inhibition of HIV-1 recombinant protease using DABCYL-GABA-Ser-Asn-Tyr-Pro-Ile-Val-Gln-EDANS as substrate incubated for 30 mins prior to substrate addition by Lineweaver-Burk plot analysis
[13] = Cytotoxicity against mouse NIH/3T3 cells assessed as cell survival after 72 hrs by MTT assay; assay type: cell-based, NIH3T3
[14] = system: HEK293; assay: Cytotoxicity against human HEK293 cells expressing BCRP assessed as cell survival after 72 hrs by MTT assay; assay type: ADME, cell-based; settings: hek293, 72 h
Summary of the method: (§2)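 HEK293 cells stably transfected with BCRP, or with empty vector (HEK293-pcDNA3) as parental control, kept in high-glucose DMEM with 10% FBS, 1% penicillin/streptomycin and 0.75 mg/mL G418, at 37 °C in humidified 5% CO₂. Cells were exposed for 72 h to increasing compound concentrations, and survival was read by MTT colorimetric assay. IC50 is the mean ± sd of at least three independent experiments.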

[15] = system: NIH3T3; assay: (§3) Cytotoxicity against mouse NIH/3T3 cells expressing pgp assessed as cell survival after 72 hrs by MTT assay; assay type: ADME, cell-based; settings: nih3t3, 72 h
[16] = system: HEK293; assay: Cytotoxicity against human HEK293 cells assessed as cell survival after 72 hrs by MTT assay; assay type: cell-based; settings: hek293, 72 h; summary of the method: as §2
[17] = target: Protease (Human immunodeficiency virus 1) (UniProt Q9YQ12); assay: Inhibition of HIV-1 protease in human T cells assessed as increase in eGFP expression at 0.1 uM after 24 hrs by flow cytometry; assay type: cell-based; settings: T-cell
[18] = Cytotoxicity against human HEK293 cells assessed as cell survival after 72 hrs by MTT assay; remark: listed apart in the source
[19] = target: Protease (Human immunodeficiency virus 1) (UniProt Q9YQ12); assay: Inhibition of HIV-1 protease in human T cells assessed as increase in eGFP expression at >20 uM after 24 hrs by flow cytometry; assay type: cell-based; settings: T-cell; summary of the method: as §1
[20] = Cytotoxicity against human HEK293 cells expressing BCRP assessed as cell survival after 72 hrs by MTT assay; remark: listed apart in the source
[21] = Cytotoxicity against mouse NIH/3T3 cells assessed as cell survival after 72 hrs by MTT assay; remark: listed apart in the source
[22] = Cytotoxicity against mouse NIH/3T3 cells expressing pgp assessed as cell survival at >30 to 50 uM after 72 hrs by MTT assay; assay type: ADME, cell-based, NIH3T3; settings: NIH/3T3 cells expressing P-gp
[23] = as §3; assay type: ADME, cell-based, NIH3T3; settings: NIH/3T3 cells expressing P-gp

T3 sequence (P08183 whole entry): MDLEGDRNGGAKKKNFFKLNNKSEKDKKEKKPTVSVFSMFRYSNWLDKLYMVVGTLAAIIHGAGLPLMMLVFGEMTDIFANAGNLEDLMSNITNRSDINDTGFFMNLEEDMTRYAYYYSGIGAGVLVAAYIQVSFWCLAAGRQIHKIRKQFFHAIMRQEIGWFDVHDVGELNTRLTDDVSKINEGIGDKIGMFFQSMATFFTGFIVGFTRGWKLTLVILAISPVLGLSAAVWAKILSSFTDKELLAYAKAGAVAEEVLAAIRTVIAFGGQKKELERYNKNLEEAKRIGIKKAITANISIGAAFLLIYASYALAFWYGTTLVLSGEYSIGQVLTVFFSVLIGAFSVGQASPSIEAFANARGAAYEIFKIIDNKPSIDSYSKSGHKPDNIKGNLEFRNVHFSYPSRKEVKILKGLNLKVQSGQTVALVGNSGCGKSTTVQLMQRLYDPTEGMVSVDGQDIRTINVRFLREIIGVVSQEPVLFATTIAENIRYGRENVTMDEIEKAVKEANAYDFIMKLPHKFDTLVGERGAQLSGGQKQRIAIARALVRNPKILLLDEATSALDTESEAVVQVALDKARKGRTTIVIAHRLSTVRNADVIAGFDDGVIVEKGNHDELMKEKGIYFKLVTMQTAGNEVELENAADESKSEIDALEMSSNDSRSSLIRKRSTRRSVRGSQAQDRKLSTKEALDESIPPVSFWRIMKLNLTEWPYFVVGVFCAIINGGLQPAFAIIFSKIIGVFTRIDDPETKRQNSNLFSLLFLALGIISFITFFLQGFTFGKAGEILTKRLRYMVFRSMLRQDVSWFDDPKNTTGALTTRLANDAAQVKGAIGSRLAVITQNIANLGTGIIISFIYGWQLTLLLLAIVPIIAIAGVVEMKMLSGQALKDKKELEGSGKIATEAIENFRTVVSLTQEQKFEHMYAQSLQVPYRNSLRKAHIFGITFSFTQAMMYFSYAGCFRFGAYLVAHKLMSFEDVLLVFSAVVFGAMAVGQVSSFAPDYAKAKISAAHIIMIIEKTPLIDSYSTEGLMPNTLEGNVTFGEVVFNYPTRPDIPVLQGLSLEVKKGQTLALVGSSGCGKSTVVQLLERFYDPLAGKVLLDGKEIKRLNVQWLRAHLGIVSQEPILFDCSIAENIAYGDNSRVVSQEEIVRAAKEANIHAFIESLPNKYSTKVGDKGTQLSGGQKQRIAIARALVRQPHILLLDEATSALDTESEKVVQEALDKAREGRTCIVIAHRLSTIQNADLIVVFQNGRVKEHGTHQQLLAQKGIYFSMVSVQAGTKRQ
T2 sequence (Q9YQ12 whole entry): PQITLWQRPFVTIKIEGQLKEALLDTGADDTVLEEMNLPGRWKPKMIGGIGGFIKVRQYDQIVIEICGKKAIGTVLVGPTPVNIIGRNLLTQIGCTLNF
Protease (Human immunodeficiency virus 1), sequence (Q9YQ12 as listed by the source): as the sequence (Q9YQ12 whole entry) above

For O=C[C@H](Cc1ccccc1)N(Cc1ccccc1)C(=O)N(Cc1ccccc1)N1CCCCC1, the inhibition at 1 h, 10 µM [1] was 8.8%, the Ki [2] was 993 µM and the IC50 at 72 h [3] was 11.2 µM. For the same compound, the IC50 at 72 h [4] was 12.8 µM, the IC50 at 72 h [5] was 12.8 µM and the IC50 at 72 h [6] was 17.6 µM. The inhibition [7] was “inactive”, the inhibition at 1 h, 10 µM [8] was 15% and the Ki [9] was 1120 µM. It also gave an inhibition at 1 h, 2 µM [10] of 1.8%, an inhibition at 1 h, 2 µM [11] of 1.8% and a Ki [12] of 463 µM.
For O=C[C@H](Cc1ccccc1)NC(=O)N(Cc1ccccc1)N1CCOCC1, the inhibition at 1 h, 10 µM [1] was 3.3%, the Ki [2] was 996 µM and the IC50 at 72 h [13] was 79.8 µM. The inhibition [7] was “inactive”, the Activity [14] was “Not Active” and the Activity [15] was “Not Active”. The inhibition at 1 h, 10 µM [8] was 11.5%, the Activity [16] was “Not Active” and the Ki [9] was 366 µM. The inhibition at 1 h, 2 µM [10] was 0.2%, the inhibition at 1 h, 2 µM [11] was 7.1% and the Ki [12] was 317 µM.
Work on COc1cc2c(cc1OC)CN(CCc1ccc(NC(=O)c3cccc4c(=O)c5cccc(OC)c5[nH]c34)cc1)CC2 yielded an inhibition at 1 h, 2 µM [11] of 110%.
In the case of CC(C)(C)NC(=O)[C@@H]1CN(Cc2cccnc2)CCN1C[C@@H](O)C[C@@H](Cc1ccccc1)C(=O)N[C@H]1c2ccccc2C[C@H]1O, the inhibition [17] is reported as “Active”.
For O=C[C@H](Cc1ccccc1)NC(=O)N(Cc1cccc(O)c1)N1CCCCC1, the inhibition at 1 h, 10 µM [1] was 8.4%, the Ki [2] was 144 µM and the IC50 at 72 h [18] was 35.3 µM. For the same compound, the inhibition [19] was “Active”, the IC50 at 72 h [20] was 23.1 µM and the inhibition at 1 h, 10 µM [8] was 4.8%. The Ki [9] was 242 µM, the inhibition at 1 h, 2 µM [10] was 2.5% and the inhibition at 1 h, 2 µM [11] was 4.6%. It also gave a Ki [12] of 272 µM, an IC50 at 72 h [21] of 42.1 µM and an IC50 at 72 h [22] of 43.5 µM.
Compound O=C[C@H](Cc1ccc(O)cc1)NC(=O)N(Cc1ccccc1)N1CCCCC1 has an inhibition at 1 h, 10 µM [1] of 2.5%, a Ki [2] of 306 µM and an IC50 at 72 h [18] of 52.4 µM. The inhibition [7] was “inactive”, the IC50 at 72 h [20] was 47.9 µM and the inhibition at 1 h, 10 µM [8] was 3%. It also gave a Ki [9] of 342 µM, an inhibition at 1 h, 2 µM [10] of 0.9% and an inhibition at 1 h, 2 µM [11] of 1.1%. The Ki [12] was 395 µM, the IC50 at 72 h [21] was 58.6 µM and the IC50 at 72 h [22] was 71.2 µM.
With CC(C)(C)NC(=O)[C@@H]1C[C@@H]2CCCC[C@@H]2CN1C[C@@H](O)[C@H](Cc1ccccc1)NC(=O)[C@H](CC(N)=O)NC(=O)c1ccc2ccccc2n1 the IC50 at 72 h [13] was 37 µM, the Activity [14] was “Not Active” and the IC50 at 72 h [23] was 49 µM. The Activity [16] was “Not Active”.
COc1cccc(CN(C(=O)N[C@H](C=O)Cc2ccccc2)N2CCCCC2)c1 gave an inhibition at 1 h, 10 µM [1] of 8.1%, a Ki [2] of 334 µM and an IC50 at 72 h [18] of 42.6 µM. The inhibition [19] was “Active”, the IC50 at 72 h [20] was 37.2 µM and the inhibition at 1 h, 10 µM [8] was 22.7%. The Ki [9] was 410 µM, the inhibition at 1 h, 2 µM [10] was 0.9% and the inhibition at 1 h, 2 µM [11] was 7.7%. For the same compound, the Ki [12] was 320 µM, the IC50 at 72 h [21] was 39.4 µM and the IC50 at 72 h [22] was 46.8 µM.
O=C[C@H](Cc1ccccc1)NC(=O)N(Cc1ccccc1)N1CCCCC1 showed an inhibition at 1 h, 10 µM [1] of 0.3%, a Ki [2] of 292 µM and an IC50 at 72 h [18] of 37.6 µM. For the same compound, the inhibition [19] was “Active”, the IC50 at 72 h [20] was 34.8 µM and the inhibition at 1 h, 10 µM [8] was 6.4%. The Ki [9] was 257 µM, the inhibition at 1 h, 2 µM [10] was 0.2% and the inhibition at 1 h, 2 µM [11] was 5.5%. The Ki [12] was 172 µM, the IC50 at 72 h [21] was 42.6 µM and the IC50 at 72 h [22] was 48.6 µM.
In the case of CN(C)N(Cc1ccccc1)C(=O)N[C@H](C=O)Cc1ccccc1, the inhibition at 1 h, 10 µM [1] is reported as 8.1%, the Ki [2] is reported as 492 µM and the IC50 at 72 h [18] is reported as 56.3 µM. For the same compound, the inhibition [7] was “inactive”, the IC50 at 72 h [20] was 57.2 µM and the inhibition at 1 h, 10 µM [8] was 8.1%. For the same compound, the Ki [9] was 406 µM, the inhibition at 1 h, 2 µM [10] was 0.2% and the inhibition at 1 h, 2 µM [11] was 2.3%. It also gave a Ki [12] of 528 µM, an IC50 at 72 h [21] of 68.8 µM and an IC50 at 72 h [22] of 100 µM.
